Source: ChEMBL document CHEMBL1649277, “Inhibition of herpesvirus replication by 5-substituted 4'-thiopyrimidine nucleosides” (Antimicrob Agents Chemother, 2009)

Legend:
Human alphaherpesvirus 2 [1] = assay: Antiviral activity against 4'-thioIDU-resistant HSV2 infected in HFF after 3 days by plaque reduction assay; assay type: functional, organism-based; conditions: Human alphaherpesvirus 2, 72 h
Method in brief: (§1)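 Confluent HFF monolayers (passage <10) were infected in triplicate wells at 20–30 plaques per well, with 1 h adsorption and rocking every 15 min. Six serial dilutions (top 100 μM) were made in MEM with 2% FBS and pooled human immunoglobulin. Cells were incubated 3 days and stained with crystal violet. Plaques were counted, and EC50 was interpolated from plaque reduction.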

Human alphaherpesvirus 2 [2] = assay: Antiviral activity against HSV2 MS infected in HFF after 3 days by plaque reduction assay; assay type: functional, organism-based; conditions: Human alphaherpesvirus 2, MS, 72 h
Method in brief: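 Confluent primary HFF monolayers (passage <10), triplicate wells, virus dosed at 20–30 plaques/well. Adsorption was 1 h with rocking every 15 min. Six serial dilutions, top 100 μM, were made in MEM with 2% FBS plus pooled human immunoglobulin. After 3 days, wells were stained with 0.1% crystal violet in 20% methanol and plaques counted microscopically. EC50 was interpolated.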

Human alphaherpesvirus 2 [3] = assay: Antiviral activity against HSV2 harboring frameshift mutation in TK infected in HFF after 3 days by plaque reduction assay; assay type: functional, organism-based; conditions: Human alphaherpesvirus 2, 72 h; method in brief: as §1
Human alphaherpesvirus 2 [4] = assay: Selectivity ratio of EC50 for 4'-thioIDU-resistant HSV2 infected in HFF to EC50 for HSV2 MS infected in HFF; assay type: functional
HFF = assay: Antiproliferative activity against HFF after 3 days by Coulter counting analysis; assay type: cell-based; conditions: Homo sapiens, 72 h
Method in brief: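 HFF seeded at 2.5 × 10^4 cells/well and allowed 24 h before compound dilutions in growth medium were added. Cells were incubated 72 h at 37°C, detached with trypsin-EDTA, and viable cells counted with a Coulter Counter in triplicate wells. The mean cell number gave the concentration reducing cell number by 50%.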

[5] = Cytotoxicity against HFF after 3 days by MTS assay; assay type: cell-based; conditions: human, HFF cells
[6] = Selectivity index, ratio of CC50 for HFF to EC50 for HSV2 MS infected in HFF
Human alphaherpesvirus 2 [7] = assay: Antiviral activity against HSV2 MS infected in HFF assessed as decrease in viral DNA accumulation after 3 days; assay type: functional, organism-based; conditions: Human alphaherpesvirus 2, MS, 72 h
[8] = Antiviral activity against Human herpesvirus 6 GS infected in human HSB2 cells assessed as decrease in viral DNA accumulation after 7 days; assay type: functional, cell-based, Human herpesvirus 6 (strain GS); conditions: Human betaherpesvirus 6A, HSB2, 168 h
Method in brief: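 HSB-2 cells (2 × 10^4/well) in RPMI 1640 with 10% FBS were infected with HHV-6A strain GS, with compound dilutions in triplicate wells, at 37°C for 7 days. Total DNA was denatured and immobilized on nylon. Viral DNA accumulation was measured by digoxigenin-labeled DNA probe hybridization and anti-hapten antibody detection.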

Human alphaherpesvirus 3 = assay: Antiviral activity against VZV Ellan infected in HFF assessed as decrease in viral DNA accumulation after 8 to 10 days; assay type: functional, organism-based; conditions: Human alphaherpesvirus 3, Ellan
Human alphaherpesvirus 1 [9] = assay: Antiviral activity against HSV1 E377 infected in HFF assessed as decrease in viral DNA accumulation after 3 days; assay type: functional, organism-based; conditions: Human alphaherpesvirus 1, E377, 72 h
Human betaherpesvirus 5 [10] = assay: Antiviral activity against human cytomegalovirus AD169 infected in HFF assessed as decrease in viral DNA accumulation after 8 to 10 days; assay type: functional, organism-based; conditions: Human betaherpesvirus 5, AD169
Human gammaherpesvirus 8 = assay: Antiviral activity against Human herpesvirus 8 infected in human BCBL1 cells assessed as decrease in viral DNA accumulation after 7 days; assay type: functional, organism-based; conditions: Human gammaherpesvirus 8, BCBL1, 168 h
Method in brief: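 BCBL1 cells in RPMI 1640 with 10% FBS were induced to lytic replication with phorbol 12-myristate 13-acetate (100 ng/ml final). Compound was tested in triplicate wells up to 100 μM for 7 days at 37°C. Total DNA was purified and viral DNA quantified by TaqMan qPCR. EC50 is the concentration giving 50% reduction of DNA accumulation.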

Human gammaherpesvirus 4 = assay: Antiviral activity against Epstein-Barr virus infected in human Akata cells assessed as decrease in viral DNA accumulation after 72 hrs; assay type: functional, organism-based; conditions: human gammaherpesvirus 4, Akata
Method in brief: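 Latent Akata cells in RPMI 1640 with 10% FBS were induced to productive infection with 50 μg/ml goat anti-human IgG, 4 × 10^4 cells per well, with compound at 100–0.032 μM. After 72 h, NaOH/NaCl denaturation was followed by nylon membrane blotting. Viral DNA was quantified by digoxigenin-labeled probe hybridization and anti-hapten antibody detection.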

Human betaherpesvirus 5 [11] = assay: Antiviral activity against human cytomegalovirus PFAB300 harboring UL54 L724V mutant gene infected in HFF after 8 to 10 days by plaque reduction assay; assay type: functional, organism-based; conditions: Human betaherpesvirus 5, PFAB300
Method in brief: (§2)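 Plaque reduction in confluent HFF with six serial dilutions (top 100 μM) and no immunoglobulin added. Virus was adsorbed 1 h on triplicate wells. Cells were incubated 8 days, stained with 0.017% neutral red in PBS, and plaques counted. EC50 is the concentration reducing plaque number by 50%.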

Human betaherpesvirus 5 [12] = assay: Antiviral activity against human cytomegalovirus 759D100 harboring deletion mutation in UL97 gene and UL54 A987G mutant gene infected in HFF after 8 to 10 days by plaque reduction assay; assay type: functional, organism-based; conditions: Human betaherpesvirus 5, 759D100; method in brief: as §2
Human betaherpesvirus 5 [13] = assay: Antiviral activity against human cytomegalovirus C8914-6 harboring UL97 I244V, L595F and UL54 L501F mutant gene infected in HFF after 8 to 10 days by plaque reduction assay; assay type: functional, organism-based; conditions: Human betaherpesvirus 5, C8914-6; method in brief: as §2
Human betaherpesvirus 5 [14] = assay: Antiviral activity against human cytomegalovirus AD169 infected in HFF after 8 to 10 days by plaque reduction assay; assay type: functional, organism-based; conditions: Human betaherpesvirus 5, AD169
Method in brief: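 Plaque reduction on confluent HFF monolayers in triplicate wells: 1 h adsorption, then six serial compound dilutions (top 100 μM) in MEM with 2% FBS, no immunoglobulin. Incubation was 8 days for HCMV and 10 days for VZV. Plaques were stained with 0.017% neutral red in PBS and counted microscopically. EC50 was interpolated at 50% plaque reduction.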

Human betaherpesvirus 5 [15] = assay: Antiviral activity against human cytomegalovirus VR4955 harboring UL54 T700A mutant gene infected in HFF after 8 to 10 days by plaque reduction assay; assay type: functional, organism-based; conditions: Human betaherpesvirus 5, VR4955; method in brief: as §2
Human betaherpesvirus 5 [16] = assay: Antiviral activity against human cytomegalovirus 1117 harboring UL54 K513N mutant gene infected in HFF after 8 to 10 days by plaque reduction assay; assay type: functional, organism-based; conditions: Human betaherpesvirus 5, 1117; method in brief: as §2
Human betaherpesvirus 5 [17] = assay: Antiviral activity against human cytomegalovirus RC314 harboring UL97 K355M mutant gene infected in HFF after 8 to 10 days by plaque reduction assay; assay type: functional, organism-based; conditions: Human betaherpesvirus 5, RC314; method in brief: as §2
Human alphaherpesvirus 1 [18] = assay: Antiviral activity against HSV1 PAA5 harboring polymerase R842S mutant gene infected in HFF after 3 days by plaque reduction assay; assay type: functional, organism-based; conditions: Human alphaherpesvirus 1, PAA5, 72 h; method in brief: as §1
Human alphaherpesvirus 2 [19] = assay: Antiviral activity against HSV2 AG-3 harboring TK Q105P mutant gene infected in HFF after 3 days by plaque reduction assay; assay type: functional, organism-based; conditions: Human alphaherpesvirus 2, AG-3, 72 h; method in brief: as §1
Human alphaherpesvirus 2 [20] = assay: Antiviral activity against HSV2 13077 harboring TK R223H mutant gene infected in HFF after 3 days by plaque reduction assay; assay type: functional, organism-based; conditions: Human alphaherpesvirus 2, 13077, 72 h; method in brief: as §1
Human alphaherpesvirus 1 [21] = assay: Antiviral activity against HSV1 B-2006 harboring frameshift mutation at Q185 in TK infected in HFF after 3 days by plaque reduction assay; assay type: functional, organism-based; conditions: Human alphaherpesvirus 1, B-2006, 72 h; method in brief: as §1
Human alphaherpesvirus 1 [22] = assay: Antiviral activity against HSV1 DM2.1 harboring frameshift mutation in TK infected in HFF after 3 days by plaque reduction assay; assay type: functional, organism-based; conditions: Human alphaherpesvirus 1, DM2.1, 72 h; method in brief: as §1
Human alphaherpesvirus 2 [23] = assay: Antiviral activity against HSV2 12247 harboring TK C337Y mutant gene infected in HFF after 3 days by plaque reduction assay; assay type: functional, organism-based; conditions: Human alphaherpesvirus 2, 12247, 72 h; method in brief: as §1
Human alphaherpesvirus 1 [24] = assay: Antiviral activity against HSV1 E377 infected in HFF after 3 days by plaque reduction assay; assay type: functional, organism-based; conditions: Human alphaherpesvirus 1, E377, 72 h; method in brief: as §1
Human alphaherpesvirus 1 [25] = assay: Antiviral activity against HSV1 SC16-S1 harboring TK A265T/C336Y mutant gene infected in HFF after 3 days by plaque reduction assay; assay type: functional, organism-based; conditions: Human alphaherpesvirus 1, SC16-S1, 72 h; method in brief: as §1
Human alphaherpesvirus 2 [26] = assay: Antiviral activity against HSV2 11680 harboring TK R223H mutant gene infected in HFF after 3 days by plaque reduction assay; assay type: functional, organism-based; conditions: Human alphaherpesvirus 2, 11680, 72 h; method in brief: as §1

Compound: O=c1[nH]c(=O)n([C@H]2C[C@H](O)[C@@H](CO)O2)cc1I [IDOXURIDINE]
- EC50 (Human alphaherpesvirus 2 [1]): > 100 µM
- EC50 (Human alphaherpesvirus 2 [2]): 2.4 µM
- EC50 (Human alphaherpesvirus 2 [3]): 78 µM
- Ratio EC50 (Human alphaherpesvirus 2 [4]): 42

Compound: Nc1nc(=O)n([C@H]2C[C@H](O)[C@@H](CO)S2)cc1Br
- IC50 (HFF): > 100 µM
- EC50 (Human alphaherpesvirus 2 [2]): 15 µM
- CC50 at 72 h [5]: > 100 µM
- Ratio CC50/EC50 [6]: > 6.7

Compound: Nc1ccn(C[C@@H](CO)OCP(=O)(O)O)c(=O)n1.O.O [CIDOFOVIR]
- EC50 (Human alphaherpesvirus 2 [7]): 5.1 µM
- EC50 (Human alphaherpesvirus 2 [1]): 4.7 µM
- EC50 [8]: 2.7 µM
- EC50 (Human alphaherpesvirus 2 [2]): 9.5 µM
- EC50 (Human alphaherpesvirus 3): 0.5 µM
- EC50 (Human alphaherpesvirus 2 [3]): 1.2 µM
- EC50 (Human alphaherpesvirus 1 [9]): 5.5 µM
- EC50 (Human betaherpesvirus 5 [10]): 0.4 µM
- CC50 at 72 h [5]: > 100 µM
- Ratio EC50 (Human alphaherpesvirus 2 [4]): 1.3
- EC50 (Human gammaherpesvirus 8): 0.064 µM
- EC50 (Human gammaherpesvirus 4): 0.48 µM

Compound: Nc1nc2c(ncn2COC(CO)CO)c(=O)[nH]1 [GANCICLOVIR]
- EC50 (Human betaherpesvirus 5 [11]): 9.8 µM
- EC50 (Human betaherpesvirus 5 [12]): 230 µM
- EC50 (Human betaherpesvirus 5 [13]): 53 µM
- EC50 (Human betaherpesvirus 5 [14]): 3.3 µM
- EC50 (Human betaherpesvirus 5 [15]): 7.2 µM
- EC50 (Human betaherpesvirus 5 [16]): 15 µM
- EC50 (Human betaherpesvirus 5 [17]): 44 µM

Compound: Nc1ccn([C@@H]2S[C@H](CO)[C@@H](O)[C@@H]2O)c(=O)n1 [THIARABINE]
- EC50 (Human alphaherpesvirus 2 [2]): 0.9 µM
- CC50 at 72 h [5]: > 100 µM
- Ratio CC50/EC50 [6]: > 110

Compound: Cc1cn([C@H]2C[C@H](O)[C@@H](CO)S2)c(=O)[nH]c1=O [4'-THIOTHYMIDINE]
- IC50 (HFF): < 0.03 µM
- EC50 (Human alphaherpesvirus 2 [2]): 0.2 µM
- CC50 at 72 h [5]: > 100 µM
- Ratio CC50/EC50 [6]: > 500

Compound: O=C(O)P(=O)(O)O [FOSCARNET]
- EC50 (Human alphaherpesvirus 2 [1]): 403 µM
- EC50 (Human alphaherpesvirus 2 [2]): 670 µM
- EC50 (Human alphaherpesvirus 2 [3]): 389 µM
- Ratio EC50 (Human alphaherpesvirus 2 [4]): 0.66

Compound: Nc1nc2c(ncn2COCCO)c(=O)[nH]1 [ACYCLOVIR]
- EC50 (Human alphaherpesvirus 2 [1]): > 440 µM
- EC50 (Human alphaherpesvirus 1 [18]): 0.011 µM
- IC50 (HFF): > 444 µM
- EC50 (Human alphaherpesvirus 2 [2]): 3 µM
- EC50 (Human alphaherpesvirus 2 [19]): 4.7 µM
- EC50 (Human alphaherpesvirus 2 [20]): 4.9 µM
- EC50 (Human alphaherpesvirus 1 [21]): 4.4 µM
- EC50 (Human alphaherpesvirus 2 [3]): > 100 µM
- CC50 at 72 h [5]: > 444 µM
- EC50 (Human alphaherpesvirus 1 [22]): 12 µM
- EC50 (Human alphaherpesvirus 2 [23]): 9.6 µM
- Ratio EC50 (Human alphaherpesvirus 2 [4]): >100
- EC50 (Human alphaherpesvirus 1 [24]): 0.08 µM
- EC50 (Human alphaherpesvirus 1 [25]): 0.6 µM
- EC50 (Human alphaherpesvirus 2 [26]): 6.6 µM

Compound: O=c1[nH]c(=O)n([C@H]2C[C@H](O)[C@@H](CO)S2)cc1C(F)(F)F
- IC50 (HFF): 0.1 µM
- EC50 (Human alphaherpesvirus 2 [2]): 0.3 µM
- CC50 at 72 h [5]: > 100 µM
- Ratio CC50/EC50 [6]: > 330

Compound: O=c1[nH]c(=O)n([C@H]2C[C@H](O)[C@@H](CO)S2)cc1Br
- EC50 (Human alphaherpesvirus 2 [2]): 4.8 µM
- CC50 at 72 h [5]: > 100 µM
- Ratio CC50/EC50 [6]: > 21
